According to ChEMBL document CHEMBL3098020, “Synthesis and biological evaluation of novel 2-amino-3-aroyl-4-neopentyl-5-substituted thiophene derivatives as allosteric enhancers of the A₁ adenosine receptor” (Bioorg Med Chem, 2014):

How the values were obtained:
[1] = target: T1, Adenosine receptor A1 (Homo sapiens) (UniProt P30542); test: Potentiation of CCPA-induced displacement of [3H]-DPCPX from human adenosine A1 receptor expressed in CHO cell membranes at 10 uM after 90 mins relative to CCPA-treated control
T1 sequence (whole entry): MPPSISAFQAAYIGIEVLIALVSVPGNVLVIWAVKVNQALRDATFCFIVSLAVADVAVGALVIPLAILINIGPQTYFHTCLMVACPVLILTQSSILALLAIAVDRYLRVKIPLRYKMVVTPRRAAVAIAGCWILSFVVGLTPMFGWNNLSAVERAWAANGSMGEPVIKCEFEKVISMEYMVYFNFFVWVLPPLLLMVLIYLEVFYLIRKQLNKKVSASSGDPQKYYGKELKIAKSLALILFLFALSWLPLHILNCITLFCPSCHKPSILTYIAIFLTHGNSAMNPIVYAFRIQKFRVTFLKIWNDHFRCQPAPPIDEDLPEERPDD
In short: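 CCPA (0.01 nM–1 µM) competition against [³H]DPCPX in hA1-CHO membranes, with or without compound at 10 µM. Nonspecific binding defined with 1 µM DPCPX. Ki calculated from IC50 by the Cheng-Prusoff equation; CCPA Ki shift given as fold change; three experiments.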

[2] = target: T1, Adenosine receptor A1 (Homo sapiens); test: Potentiation of [3H]CCPA binding to human adenosine A1 receptor expressed in CHO cell membranes at 10 uM after 90 mins relative to [3H]CCPA-treated control
[3] = target: T2, Adenosine receptor A3 (Homo sapiens) (UniProt P0DMS8); test: Displacement of [3H]-MRE-3008-F20 from human adenosine A3 receptor expressed in CHO cell membranes at 10 uM by scintillation counting analysis relative to control
T2 sequence (whole entry): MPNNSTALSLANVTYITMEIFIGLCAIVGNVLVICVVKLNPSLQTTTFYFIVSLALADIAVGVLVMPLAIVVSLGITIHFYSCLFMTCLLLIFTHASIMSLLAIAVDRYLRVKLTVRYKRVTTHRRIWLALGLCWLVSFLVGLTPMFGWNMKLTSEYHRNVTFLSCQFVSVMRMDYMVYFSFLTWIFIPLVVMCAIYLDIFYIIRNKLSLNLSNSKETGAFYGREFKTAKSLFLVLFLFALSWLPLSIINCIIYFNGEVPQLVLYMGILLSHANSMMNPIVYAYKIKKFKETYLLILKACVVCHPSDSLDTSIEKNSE
In short: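 A3-expressing CHO membranes in 50 mM Tris-HCl, 10 mM MgCl₂, 1 mM EDTA pH 7.4 with 2 nM [³H]MRE-3008-F20. Incubated 120 min at 4 °C. Compound 10 µM in 1% DMSO final. Filtration and scintillation counting; percent inhibition of specific binding.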

[4] = target: Adenosine receptor A2a (Homo sapiens) (UniProt P29274); test: Displacement of [3H]-ZM241385 from human adenosine A2A receptor expressed in CHO cell membranes at 10 uM by scintillation counting analysis relative to control
Adenosine receptor A2a (Homo sapiens), sequence (P29274 whole entry): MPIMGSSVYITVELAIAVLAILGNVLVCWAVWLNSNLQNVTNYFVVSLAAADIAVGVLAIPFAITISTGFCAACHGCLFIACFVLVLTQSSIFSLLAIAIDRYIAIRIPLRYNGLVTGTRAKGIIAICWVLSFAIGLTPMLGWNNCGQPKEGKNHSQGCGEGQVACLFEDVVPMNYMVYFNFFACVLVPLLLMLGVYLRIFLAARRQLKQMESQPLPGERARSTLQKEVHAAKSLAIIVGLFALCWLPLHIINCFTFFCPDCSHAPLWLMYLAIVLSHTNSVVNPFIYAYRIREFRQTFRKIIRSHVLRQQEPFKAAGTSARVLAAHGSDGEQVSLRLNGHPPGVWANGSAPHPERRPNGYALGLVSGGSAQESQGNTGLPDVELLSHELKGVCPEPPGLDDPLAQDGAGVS
In short: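 A2A-expressing CHO membranes, pretreated with adenosine deaminase, in 50 mM Tris-HCl, 10 mM MgCl₂ pH 7.4 with 1 nM [³H]ZM 241385. Incubated 60 min at 4 °C. Compound 10 µM in 1% DMSO final. Filtration and scintillation counting; percent inhibition of specific binding.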

[5] = target: T1, Adenosine receptor A1 (Homo sapiens); test: Displacement of [3H]-DPCPX from human adenosine A1 receptor expressed in CHO cell membranes at 10 uM by scintillation counting analysis relative to control
In short: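 hA1-CHO membranes, pretreated with adenosine deaminase, in 50 mM Tris-HCl pH 7.4 with 1 nM [³H]DPCPX. Incubated 120 min at 25 °C. Compound 10 µM added from 100-fold DMSO stock, 1% DMSO final. Bound ligand collected on glass-fibre filters and counted by scintillation; percent inhibition of specific binding.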

[6] = target: T1, Adenosine receptor A1 (Homo sapiens); test: Allosteric enhancement of human adenosine A1 receptor expressed in CHO cells assessed as inhibition of forskolin-stimulated cAMP production at 100 nM preincubated for 10 mins followed by forskolin challenge measured after 5 mins by scintillation counting analysis in presence of CCPA relative to control; format: functional, cell-based
In short: (§1)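 hA1-CHO cells (10⁶ cells/mL) in phosphate buffer with adenosine deaminase 1.0 IU/mL and Ro 20-1724 0.5 mM, preincubated 10 min at 37 °C. Compound added for 10 min, alone or at 100 nM with CCPA 1 pM. Forskolin 1 µM added for 5 min, stopped with cold 6% TCA. cAMP measured by [³H]-cAMP competition protein-binding assay; percent inhibition versus control; three experiments.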

[7] = target: T1, Adenosine receptor A1 (Homo sapiens); test: Allosteric enhancement of human adenosine A1 receptor expressed in CHO cells assessed as inhibition of forskolin-stimulated cAMP production at 10 uM preincubated for 10 mins followed by forskolin challenge measured after 5 mins by scintillation counting analysis relative to control; format: functional, cell-based; in short: as §1

| SMILES | fold change (FC) [1] | fold change (FC) [2] | inhibition [3] [%] | inhibition [4] [%] | inhibition [5] [%] | inhibition [6] [%] | inhibition [7] [%] |
| --- | --- | --- | --- | --- | --- | --- | --- |
| Cc1ccc(C(=O)c2c(N)sc(Br)c2CC(C)(C)C)cc1 | 4.3 | 6.4 | 1 | 1 | 1 | 63 | 61 |
| CC(C)(C)Cc1c(-c2ccccc2)sc(N)c1C(=O)c1cccc(Cl)c1 | 3.1 | 6.3 | 5 | 4 | 2 | 57 | 59 |
| CC(C)(C)Cc1c(Br)sc(N)c1C(=O)c1cccc(C(F)(F)F)c1 | 3 | 4.4 | 4 | 1 | 1 | 50 | 49 |
| COc1ccc(-c2sc(N)c(C(=O)c3cccc(C(F)(F)F)c3)c2CC(C)(C)C)cc1 | 1.8 | 4 | 1 | 1 | 2 | 46 | 44 |
| CC(C)(C)Cc1c(-c2cccs2)sc(N)c1C(=O)c1ccc(Cl)cc1 | 3.9 | 6.2 | 1 | 2 | 1 | 62 | 58 |
| CC(C)(C)Cc1csc(N)c1C(=O)c1cccc(C(F)(F)F)c1 | 1.7 | 2.6 | 1 | 1 | 1 | 30 | 28 |
| COc1ccccc1-c1sc(N)c(C(=O)c2ccc(Cl)cc2)c1CC(C)(C)C | 1.9 | 2.5 | 1 | 1 | 1 | 29 | 27 |
| CC(C)(C)Cc1csc(N)c1C(=O)c1ccc(Cl)c(Cl)c1 | 2 | 4.1 | 10 | 1 | 1 | 41 | 43 |
| Cc1csc(N)c1C(=O)c1ccc(Cl)cc1 | 1.6 | 1.5 | 1 | 1 | 1 | 18 | 16 |
| CC(C)(C)Cc1c(-c2ccccc2)sc(N)c1C(=O)c1cccc(C(F)(F)F)c1 | 3.6 | 4 | 1 | 1 | 1 | 39 | 38 |
| CC(C)(C)c1csc(N)c1C(=O)c1ccc(Cl)cc1 | 1.6 | 1.3 | 1 | 1 | 1 | 18 | 11 |
| CC(C)(C)Cc1csc(N)c1C(=O)c1cccc(Cl)c1 | 1.5 | 4.3 | 8 | 1 | 2 | 42 | 45 |
| CC(C)(C)Cc1c(/C=C/c2ccc(Cl)cc2)sc(N)c1C(=O)c1ccc(Cl)cc1 | 2.8 | 4.8 | 11 | 1 | 1 | 53 | 51 |
| Cc1ccc(C(=O)c2c(CC(C)(C)C)csc2N)cc1 | 2 | 3.3 | 1 | 1 | 1 | 35 | 38 |

The remaining lines, values ahead:

| fold change (FC) [1] | fold change (FC) [2] | inhibition [3] [%] | inhibition [4] [%] | inhibition [5] [%] | inhibition [6] [%] | inhibition [7] [%] | SMILES |
| --- | --- | --- | --- | --- | --- | --- | --- |
| 4.8 | 5.9 | 6 | 1 | 1 | 57 | 56 | CC(C)(C)Cc1c(-c2ccccc2)sc(N)c1C(=O)c1ccc(Cl)c(Cl)c1 |
| 1.7 | 2.5 | 1 | 1 | 1 | 31 | 27 | CC(C)(C)Cc1c(-c2cn[nH]c2)sc(N)c1C(=O)c1ccc(Cl)cc1 |
| 3.5 | 5.1 | 1 | 1 | 1 | 47 | 49 | CC(C)(C)Cc1c(-c2ccco2)sc(N)c1C(=O)c1ccc(Cl)cc1 |
| 4.3 | 6 | 1 | 1 | 1 | 52 | 54 | COc1ccc(-c2sc(N)c(C(=O)c3ccc(Cl)c(Cl)c3)c2CC(C)(C)C)cc1 |
| 3.7 | 5.5 | 9 | 1 | 1 | 52 | 50 | CC(C)(C)Cc1c(-c2ccc(F)cc2)sc(N)c1C(=O)c1ccc(Cl)cc1 |
| 4.3 | 6.1 | 2 | 1 | 1 | 43 | 44 | COc1ccc(-c2sc(N)c(C(=O)c3ccc(Cl)cc3)c2CC(C)(C)C)cc1 |
| 4.3 | 6 | 1 | 1 | 1 | 61 | 59 | CC(C)(C)Cc1c(-c2ccc(Cl)c(Cl)c2)sc(N)c1C(=O)c1ccc(Cl)cc1 |
| 4 | 5.8 | 1 | 1 | 1 | 58 | 57 | CC(C)(C)Cc1c(-c2ccc(Cl)cc2)sc(N)c1C(=O)c1ccc(Cl)cc1 |
| 4.1 | 5.6 | 1 | 1 | 1 | 58 | 56 | CC(C)c1ccc(-c2sc(N)c(C(=O)c3ccc(Cl)cc3)c2CC(C)(C)C)cc1 |
| 6 | 6.4 | 1 | 1 | 1 | 58 | 57 | Cc1ccc(-c2sc(N)c(C(=O)c3ccc(Cl)cc3)c2CC(C)(C)C)cc1 |
| 2.7 | 4.1 | 1 | 1 | 1 | 49 | 47 | Cc1ccccc1-c1sc(N)c(C(=O)c2ccc(Cl)cc2)c1CC(C)(C)C |
| 4.9 | 6.1 | 1 | 3 | 1 | 63 | 60 | CC(C)(C)Cc1c(-c2cccc(F)c2F)sc(N)c1C(=O)c1ccc(Cl)cc1 |
| 3.1 | 5.6 | 1 | 1 | 1 | 56 | 55 | CC(C)(C)Cc1c(-c2ccoc2)sc(N)c1C(=O)c1ccc(Cl)cc1 |
